Measured values from ChEMBL document CHEMBL5360548, “Fatty acids as molecular carriers in cleavable antifungal conjugates” (Eur J Med Chem, 2023).
Converted amounts (≈) assume the structure as drawn. The source made the active and inactive calls. The rule behind the calls is not given here.

Assays:
Diutina rugosa = experiment: Antifungal activity Candida rugosa DSM 2031 by two-fold dilution method; assay type: functional
Outline: (§1)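 Serial two-fold broth microdilution MIC per CLSI M27-A3, in RPMI-1640 without bicarbonate, with L-glutamine, 2% glucose and 3.45% MOPS, pH 7.0. Conjugates tested at 512–1 µg mL-1, 5-FC at 64–0.125 µg mL-1. Strains maintained at 30 °C in YPD medium and stored on YPD agar.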

[1] = tested on: Meyerozyma guilliermondii; experiment: Antifungal activity Candida guilliermondii DSM 11947 by two-fold dilution method; assay type: functional; outline: as §1
Candida albicans [2] = experiment: Antifungal activity Candida albicans ATCC 10231 by two-fold dilution method; assay type: functional; outline: as §1
Nakaseomyces glabratus = experiment: Antifungal activity Candida glabrata DSM 11226 by two-fold dilution method; assay type: functional; outline: as §1
Pichia kudriavzevii = experiment: Antifungal activity Candida krusei DSM 6128 by two-fold dilution method; assay type: functional; outline: as §1
Kluyveromyces marxianus = experiment: Antifungal activity Candida pseudotropicalis KKP 324 by two-fold dilution method; assay type: functional; outline: as §1
Debaryomyces hansenii = experiment: Antifungal activity Candida famata DSM 3428 by two-fold dilution method; assay type: functional; outline: as §1
Candida parapsilosis = experiment: Antifungal activity Candida parapsilosis DSM 5784 by two-fold dilution method; assay type: functional; settings: Lodderomyces parapsilosis; outline: as §1
[3] = Induction of hemolysis in human RBC at upto 200 ug/ml incubated for 30 mins by absorbance based microplate reader analysis relative to control; assay type: toxicity, cell-based, Erythrocyte; settings: human red blood cells (erythrocytes), up to 200 µg/mL
Outline: (§2)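 Human erythrocytes at 2 × 10^7 cells mL-1 in saline, exposed to two-fold dilutions from DMSO stocks (final 200–0.4 µg mL-1), 37 °C, 30 min, then centrifuged. Hemoglobin in supernatant read at A540. Percent hemolysis scaled between DMSO (0%) and Triton X-100 (100%) controls. EH50 interpolated as the concentration giving 50% of the positive-control A540.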

Candida albicans [4] = experiment: Antifungal activity Candida albicans ATCC 10231 at 512 ug/ml by two-fold dilution method; assay type: functional, organism-based; settings: dose 512.0 µg/ml; outline: as §1
[5] = Induction of hemolysis in human RBC incubated for 30 mins by absorbance based microplate reader analysis; assay type: toxicity, cell-based, Erythrocyte; settings: human red blood cells (erythrocytes); outline: as §2
[6] = Drug localization in cytoplasm of Candida cells measured after 1 hr by confocal microscopy based analysis; assay type: ADME, cell-based
Outline: (§3)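 Candida from overnight YPD culture were washed, grown in RPMI-1640 at 30 °C with shaking from OD660 0.1 to 0.3, then resuspended in PBS to OD660 0.2. Fluorescent conjugate added to 50 µg mL-1 final and incubated at 30 °C, 150 rpm. Samples taken over time, washed 4× in PBS, imaged by confocal microscopy (ex 438, em 527 nm).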

[7] = Drug uptake in Candida glabrata cells assessed as increase in number of cells emitting green fluorescence measured after 10 to 30 mins by fluorescence based analysis; assay type: ADME, cell-based; settings: nakaseomyces glabratus; time 10-30 min; outline: as §3

Row | SMILES | MIC (Diutina rugosa) [µg/mL] | MIC [1] [µg/mL] | MIC (Candida albicans [2]) [µg/mL] | MIC (Nakaseomyces glabratus) [µg/mL] | MIC (Pichia kudriavzevii) [µg/mL] | MIC (Kluyveromyces marxianus) [µg/mL] | MIC (Debaryomyces hansenii) [µg/mL] | MIC (Candida parapsilosis) [µg/mL] | hemolysis at 0.5 h [3] [%] | Activity (Candida albicans [4]) | HC50 at 0.5 h [5] [µg/mL] | Drug uptake [6] | Drug uptake [7]
1 | CCCCCCCCCC(=O)Oc1cc(C)cc(C)c1C(C)(C)CC(=O)Oc1ncc(F)c(N)n1 | 16 (≈ 32.8 µM) | 8 (≈ 16.4 µM) | 8 (≈ 16.4 µM) | 4 (≈ 8.2 µM) | 256 (≈ 525 µM) | 32 (≈ 65.6 µM) | 8 (≈ 16.4 µM) | 4 (≈ 8.2 µM) | < 5 |  |  |  | 
2 | CCCCCCCCCCCC(=O)Oc1cc(C)cc(C)c1C(C)(C)CC(=O)Oc1ncc(F)c(N)n1 | 16 (≈ 31 µM) | 8 (≈ 15.5 µM) | 8 (≈ 15.5 µM) | 4 (≈ 7.76 µM) | 256 (≈ 496 µM) | 64 (≈ 124 µM) | 4 (≈ 7.76 µM) | 4 (≈ 7.76 µM) | < 5 |  |  |  | 
3 | CCCCCCCCCCCCCC(=O)Oc1cc(C)cc(C)c1C(C)(C)CC(=O)NCCNc1ccc2c3c(cccc13)C(=O)N(CCCC)C2=O |  |  |  |  |  |  |  |  |  | inactive |  |  | 
4 | CCCCCCCCCCCCCCCCCC(=O)Oc1cc(C)cc(C)c1C(C)(C)CC(=O)Oc1ncc(F)c(N)n1 | > 512 | 256 (≈ 427 µM) | 128 (≈ 213 µM) | 32 (≈ 53.3 µM) | > 512 | 512 (≈ 854 µM) | 256 (≈ 427 µM) | 128 (≈ 213 µM) | < 5 |  |  |  | 
5 | C[C@@H]1[C@H](O)[C@@H](C)/C=C/C=C/C=C/C=C/C=C/C=C/C=C/[C@H](O[C@@H]2O[C@H](C)[C@@H](O)[C@H](N)[C@@H]2O)C[C@@H]2O[C@](O)(C[C@@H](O)C[C@@H](O)[C@H](O)CC[C@@H](O)C[C@@H](O)CC(=O)O[C@H]1C)C[C@H](O)[C@H]2C(=O)O [AMPHOTERICIN B] |  |  |  |  |  |  |  |  |  |  | 3.46 |  | 
6 | CCCCCCCCCCCCCCCCCC(=O)Oc1cc(C)cc(C)c1C(C)(C)CC(=O)NCCNc1ccc2c3c(cccc13)C(=O)N(CCCC)C2=O |  |  |  |  |  |  |  |  |  | inactive |  |  | 
7 | Nc1nc(=O)[nH]cc1F [FLUCYTOSINE] | 2 (≈ 15.5 µM) | 0.5 (≈ 3.87 µM) | 1 (≈ 7.75 µM) | 0.5 (≈ 3.87 µM) | > 512 | 1 (≈ 7.75 µM) | 1 (≈ 7.75 µM) | 2 (≈ 15.5 µM) |  |  |  |  | 
8 | CCCCN1C(=O)c2cccc3c(NCCNC(=O)CC(C)(C)c4c(C)cc(C)cc4OC(C)=O)ccc(c23)C1=O |  |  |  |  |  |  |  |  |  | inactive |  |  | 
9 | CCCCCCCCCCCC(=O)Oc1cc(C)cc(C)c1C(C)(C)CC(=O)NCCNc1ccc2c3c(cccc13)C(=O)N(CCCC)C2=O |  |  |  |  |  |  |  |  |  | inactive |  |  | 
10 | CC(=O)Oc1cc(C)cc(C)c1C(C)(C)CC(=O)Oc1ncc(F)c(N)n1 | 32 (≈ 85.2 µM) | 16 (≈ 42.6 µM) | 16 (≈ 42.6 µM) | 8 (≈ 21.3 µM) | > 512 | 64 (≈ 170 µM) | 8 (≈ 21.3 µM) | 4 (≈ 10.7 µM) | < 5 |  |  |  | 
11 | CCCCCCCCCC(=O)Oc1cc(C)cc(C)c1C(C)(C)CC(=O)NCCNc1ccc2c3c(cccc13)C(=O)N(CCCC)C2=O |  |  |  |  |  |  |  |  |  | inactive |  |  | 
12 | CCCCCCCCCCCCCC(=O)Oc1cc(C)cc(C)c1C(C)(C)CC(=O)Oc1ncc(F)c(N)n1 | 16 (≈ 29.4 µM) | 8 (≈ 14.7 µM) | 4 (≈ 7.36 µM) | 2 (≈ 3.68 µM) | 512 (≈ 942 µM) | 32 (≈ 58.9 µM) | 4 (≈ 7.36 µM) | 4 (≈ 7.36 µM) | < 5 |  |  |  | 
13 | CCCCCCCC(=O)Oc1cc(C)cc(C)c1C(C)(C)CC(=O)NCCNc1ccc2c3c(cccc13)C(=O)N(CCCC)C2=O |  |  |  |  |  |  |  |  |  | inactive |  | Active | Active
14 | CCCCCCCCCCCCCCCC(=O)Oc1cc(C)cc(C)c1C(C)(C)CC(=O)Oc1ncc(F)c(N)n1 | 64 (≈ 112 µM) | 32 (≈ 56 µM) | 16 (≈ 28 µM) | 8 (≈ 14 µM) | > 512 | 128 (≈ 224 µM) | 16 (≈ 28 µM) | 8 (≈ 14 µM) | < 5 |  |  |  | 
15 | CCCCCCCCCCCCCCCC(=O)Oc1cc(C)cc(C)c1C(C)(C)CC(=O)NCCNc1ccc2c3c(cccc13)C(=O)N(CCCC)C2=O |  |  |  |  |  |  |  |  |  | inactive |  |  | 
16 | CCCCCCCC(=O)Oc1cc(C)cc(C)c1C(C)(C)CC(=O)Oc1ncc(F)c(N)n1 | 16 (≈ 34.8 µM) | 8 (≈ 17.4 µM) | 8 (≈ 17.4 µM) | 2 (≈ 4.35 µM) | 128 (≈ 279 µM) | 32 (≈ 69.6 µM) | 4 (≈ 8.7 µM) | 4 (≈ 8.7 µM) | < 5 |  |  |  | 
